Activity calls are given as the source filed them. No cut-off for these calls is given here.
Experiments:
Platelet [1] = assay: Antiplatelet activity in sheep platelet rich plasma assessed as inhibition of ADP-induced platelet aggregation at 100 uM pretreated for 1 min followed by ADP addition by photometric analysis; format: functional, cell-free; conditions: Ovis aries
In short: (§1)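 Citrated sheep blood spun 24 min at 140g to give PRP, diluted with platelet-free plasma (1000g, 10 min) to 300 000-400 000 platelets/mm³. Aggregation read photometrically (Born method) at 37 °C in stirred PRP as light transmission or optical density change. Agents dissolved in saline buffered to pH 7.4 with sodium barbitone. ADP added to 0.67 μM.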

Platelet [2] = assay: Antiplatelet activity in sheep platelet rich plasma assessed as inhibition of serotonin-induced platelet aggregation at 200 uM pretreated for 1 min followed by serotonin addition by photometric analysis; format: functional, cell-free; conditions: Ovis aries
In short: (§2)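 Serotonin-induced aggregation in sheep PRP adjusted to 300 000-400 000 platelets/mm³, measured at 37 °C by Born photometry in stirred samples. Inhibitor given 1 min before serotonin, with serotonin final 1.6 μM. Agents dissolved in barbitone-buffered saline, pH 7.4.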

[3] = Antiplatelet activity in sheep platelet rich plasma assessed as inhibition of ADP-induced platelet aggregation pretreated for 2.5 mins followed by ADP addition by photometric analysis relative to adenosine; format: functional, Ovis aries
In short: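 Sheep PRP (300 000-400 000 platelets/mm³), 37 °C, stirred, Born photometric read-out. Analogue incubated 2.5 min before ADP (final 0.67 μM). Four doses per analogue. Rate taken as initial slope of the aggregation curve. Potency from log dose vs. percent inhibition plots, expressed relative to adenosine run on each PRP batch. Means of at least four determinations.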

Platelet [4] = assay: Antiplatelet activity in sheep platelet rich plasma assessed as inhibition of serotonin-induced platelet aggregation pretreated for 1 min followed by serotonin addition by photometric analysis; format: functional, cell-free; conditions: Ovis aries; in short: as §2
Platelet [5] = assay: Antiplatelet activity in sheep platelet rich plasma assessed as inhibition of ADP-induced platelet aggregation pretreated for 2.5 mins followed by ADP addition by photometric analysis; format: functional, cell-free; conditions: Ovis aries; in short: as §1
Rattus norvegicus [6] = assay: Cardiotoxicity in anesthetized rat assessed as effect on heart rate up to 2.5 umol/kg, iv; format: toxicity, organism-based; conditions: in vivo
Rattus norvegicus [7] = assay: Toxicity in anesthetized rat assessed as hypotensive potency up to 2.5 umol/kg, iv relative to adenosine; format: organism-based; conditions: in vivo
Platelet [8] = assay: Antiplatelet activity in sheep platelet rich plasma assessed as inhibition of ADP-induced platelet aggregation at 3.75 uM pretreated for 1 min followed by ADP addition by photometric analysis; conditions: Ovis aries
Platelet [9] = assay: Antiplatelet activity in sheep platelet rich plasma assessed as inhibition of ADP-induced platelet aggregation up to 300 uM pretreated for 2.5 mins followed by ADP addition by photometric analysis; format: functional, cell-free; conditions: Ovis aries; in short: as §1
[10] = Stimulation of platelet aggregation in sheep platelet rich plasma at 100 uM pretreated for 1 min followed by ADP addition by photometric analysis; format: ADME, cell-free, Ovis aries; in short: as §1
Platelet [11] = assay: Antiplatelet activity in sheep platelet rich plasma assessed as inhibition of serotonin-induced platelet aggregation at 100 uM pretreated for 1 min followed by serotonin addition by photometric analysis; format: functional, cell-free; conditions: Ovis aries; in short: as §2

SMILES	fold change (FC) [3]	inhibition (Platelet [4])	inhibition (Platelet [5])	also measured
CSc1nc(N)c2ncn([C@@H]3O[C@H](COS(N)(=O)=O)[C@@H](O)[C@H]3O)c2n1				inhibition (Platelet [1]): Active; inhibition (Platelet [2]): Active
N.N.Nc1nc(Cl)nc2c1ncn2[C@@H]1O[C@H](COP(O)(O)=S)[C@@H](O)[C@H]1O	0.44	inactive		
CNc1nc(SC)nc2c1ncn2[C@@H]1O[C@H](COP(=O)(O)O)[C@@H](O)[C@H]1O	0.46	inactive	Dose-dependent effect	
CSc1nc(N)c2ncn([C@@H]3O[C@H](COP(O)(O)=S)[C@@H](O)[C@H]3O)c2n1.N.N	4	inactive		Activity (Rattus norvegicus [6]): Non-toxic; Activity (Rattus norvegicus [7]): < 1%
COc1nc(N)c2ncn([C@@H]3O[C@H](COP(=O)(O)O)[C@@H](O)[C@H]3O)c2n1	0.034	inactive	Dose-dependent effect	
Nc1ncnc2c1ncn2[C@@H]1O[C@H](CO)[C@@H](O)[C@H]1O				inhibition (Platelet [8]): Active
Nc1ncnc2c1ncn2[C@@H]1O[C@H](COP(O)(O)=S)[C@@H](O)[C@H]1O	0.04	inactive		
Nc1nc(Cl)nc2c1ncn2[C@@H]1O[C@H](COP(=O)(O)O)[C@@H](O)[C@H]1O	0.12	inactive	Dose-dependent effect	
CCOc1nc(N)c2ncn([C@@H]3O[C@H](COP(=O)(O)O)[C@@H](O)[C@H]3O)c2n1	0.103	inactive	Dose-dependent effect	
Nc1nc(Cl)nc2c1ncn2[C@@H]1O[C@H](COS(N)(=O)=O)[C@@H](O)[C@H]1O				inhibition (Platelet [9]): inactive; Activity [10]: Toxic; inhibition (Platelet [11]): Active
Nc1nc(C(F)(F)F)nc2c1ncn2[C@@H]1O[C@H](COP(=O)(O)O)[C@@H](O)[C@H]1O	0.22	inactive	Dose-dependent effect	
Nc1ncnc2c1ncn2[C@@H]1O[C@H](COS(N)(=O)=O)[C@@H](O)[C@H]1O				inhibition (Platelet [9]): inactive; Activity [10]: Toxic; inhibition (Platelet [2]): Active
CCNc1nc(N)c2ncn([C@@H]3O[C@H](COP(=O)(O)O)[C@@H](O)[C@H]3O)c2n1	0.027	inactive	Dose-dependent effect	
CNc1nc(Cl)nc2c1ncn2[C@@H]1O[C@H](COP(=O)(O)O)[C@@H](O)[C@H]1O	0.12	inactive	Dose-dependent effect	
Nc1ncnc2c1ncn2[C@@H]1O[C@H](COP(=O)(O)O)[C@@H](O)[C@H]1O [ADENOSINE PHOSPHATE]	0.12	inactive	Dose-dependent effect	
CCSc1nc(N)c2ncn([C@@H]3O[C@H](COP(O)(O)=S)[C@@H](O)[C@H]3O)c2n1.N.N	13.4	inactive		Activity (Rattus norvegicus [6]): Non-toxic; Activity (Rattus norvegicus [7]): < 1%; inhibition (Platelet [8]): Active
CNc1nc(N)c2ncn([C@@H]3O[C@H](COP(=O)(O)O)[C@@H](O)[C@H]3O)c2n1	0.027	inactive	Dose-dependent effect	
CSc1nc(N)c2ncn([C@@H]3O[C@H](COP(=O)(O)O)[C@@H](O)[C@H]3O)c2n1	2.41	inactive	Dose-dependent effect	Activity (Rattus norvegicus [6]): Non-toxic; Activity (Rattus norvegicus [7]): < 1%
CCSc1nc(N)c2ncn([C@@H]3O[C@H](COP(=O)(O)O)[C@@H](O)[C@H]3O)c2n1	5.2	inactive	Dose-dependent effect	Activity (Rattus norvegicus [6]): Non-toxic; Activity (Rattus norvegicus [7]): < 1%; inhibition (Platelet [8]): Active

Reference: ChEMBL document CHEMBL3244104, “New inhibitors of platelet aggregation. 5'-Phosphate, 5'-phosphorothioate, and 5'-O-sulfamoyl derivatives of 2-substituted adenosine analogues” (J Med Chem, 1978)
